Measured values as given in ChEMBL document CHEMBL4765423, “Antikinetoplastid SAR study in 3-nitroimidazopyridine series: Identification of a novel non-genotoxic and potent anti-T. b. brucei hit-compound with improved pharmacokinetic properties” (Eur J Med Chem, 2020).
pEC50: −log10 of the molar value. Converted amounts (≈) assume the structure as drawn.

Tests used:
[1] = Cytotoxicity against human HepG2 cells assessed as reduction in cell viability after 72 hrs by MTT assay; type: cell-based
Method in brief: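 MTT was applied at 0.5 mg/mL for 2 h, formazan was dissolved in DMSO, and absorbance read at 570 nm with a 630 nm reference. Doxorubicin was the positive control. CC50 was taken from the dose-response curve, as the mean of three experiments.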

[2] = tested on: Leishmania donovani; assay: Antileishmanial activity against Leishmania donovani MHOM/IN/00/DEVI promastigotes assessed as inhibition of parasitic metabolic activity measured after 72 hrs by MTT assay; type: functional, organism-based
Method in brief: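 Log-phase promastigotes at 10⁶/mL were grown in Schneider's medium with 20% FCS at 27 °C. Compound was added from DMSO stock (final <0.5% v/v), in duplicate, for 72 h. Metabolic activity was read by MTT (4 h, 27 °C) and absorbance at 570 nm. EC50 came from non-linear dose-response regression, as the mean of ≥3 independent experiments.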

[3] = Selectivity index, ratio of CC50 for human HepG2 cells to EC50 for antileishmanial activity against Leishmania donovani MHOM/IN/00/DEVI promastigotes; type: toxicity; settings: read-out: Ratio CC50/EC50
[4] = tested on: Leishmania infantum; assay: Antileishmanial activity against Leishmania infantum MHOM/MA/67/ITMAP-263 axenic amastigotes assessed as inhibition of parasitic metabolic activity incubated for 48 hrs by steady Glow reagent based luminescence assay; type: functional, organism-based; settings: MHOM/MA/67/ITMAP-263, 48 h
Method in brief: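 Luciferase-expressing promastigotes were acidified (pH 5.4, 24 h, 24 °C) and then held 24 h at 37 °C to give axenic amastigotes. These were used at 2×10⁶/mL with compound (DMSO <0.5%), in duplicate, for 48 h at 37 °C. Luciferase luminescence was read. EC50 came from non-linear regression, as the mean of three independent experiments.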

[5] = Selectivity index, ratio of CC50 for human HepG2 cells to EC50 for antileishmanial activity against Leishmania infantum MHOM/MA/67/ITMAP-263 axenic amastigotes; type: toxicity; settings: read-out: Ratio CC50/EC50
[6] = tested on: Trypanosoma brucei brucei; assay: Antitrypanosomal activity against bloodstream form Trypanosoma brucei brucei AnTat 1.9 trypomastigotes assessed as reduction in parasite viability incubated for 69 hrs by Alamar Blue dye based assay; type: functional, organism-based; settings: AnTat 1.9, 69 h
Method in brief: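 BSF parasites were cultured in MEM/Baltz medium with 20% heat-inactivated horse serum, mercaptoethanol, L-cysteine and bathocuproine, at 37 °C and 5% CO₂. Cells were seeded at 2000 parasites/100 µL with compound from DMSO, in duplicate, for 69 h. Alamar Blue was added for 5 h and fluorescence read (ex 530/em 590 nm). EC50 came from non-linear regression over three independent experiments.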

[7] = Selectivity index, ratio of CC50 for human HepG2 cells to EC50 for Trypanosoma brucei brucei trypomastigotes AnTat 1.9; type: toxicity; settings: read-out: Ratio CC50/EC50
[8] = tested on: Trypanosoma brucei brucei; assay: Antitrypanosomal activity against blood stream form of wild type Trypanosoma brucei brucei S427 trypomastigotes assessed as inhibition of parasite growth; type: functional, organism-based
Method in brief: (§1)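 Bloodstream-form single marker S427 (T7RPOL TETR NEO) grown at 37 °C in HMI9-T with 2.5 µg/mL G418. The NTR1-overexpressing line is additionally kept in 2.5 µg/mL phleomycin and induced with 1 µg/mL tetracycline 48 h before testing.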

[9] = tested on: Trypanosoma brucei brucei; assay: Antitrypanosomal activity against blood stream form of Trypanosoma brucei brucei S427 trypomastigotes overexpressing NTR1 assessed as inhibition of parasite growth; type: functional, organism-based; method in brief: as §1
[10] = tested on: Trypanosoma brucei brucei; assay: Selectivity index, ratio of EC50 for antitrypanosomal activity against blood stream form of wild type Trypanosoma brucei brucei S427 trypomastigotes to EC50 for antitrypanosomal activity against blood stream form of Trypanosoma brucei brucei S427 trypomastigotes overexpressing NTR1; type: functional
[11] = tested on: Trypanosoma brucei brucei; assay: Potency index, ratio of nifurtimox EC50 to compound EC50 for antitrypanosomal activity against blood stream form of wild type Trypanosoma brucei brucei S427 trypomastigotes; type: functional
[12] = biological target: Albumin (Homo sapiens, UniProt P02768); assay: Binding affinity to human albumin incubated for 4 hrs by LC-MS analysis; type: ADME; settings: read-out: PB (converted)
[13] = Microsomal stability in CD-1 mouse liver microsomes assessed as half life in presence of NADP measured up to 40 mins by LC-MS analysis; type: ADME, Microsome
Method in brief: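 Compound was incubated in duplicate with female CD-1 mouse microsomes at 37 °C in 50 mM phosphate, pH 7.4. An NADP-regenerating system was present (MgCl₂ 5 mM, NADP 1 mM, G6PDH 0.4 U/mL, G6P 5 mM).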

[14] = Thermodynamic solubility of the compound in phosphate buffer at pH 7.4 incubated for 24 hrs under shaking condition by shake flask method; type: physicochemical; settings: read-out: Therm_solubility
Method in brief: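 The miniaturized shake-flask method used 20 mM DMSO stock diluted into phosphate buffer at pH 7.4 (n = 4). Tubes were shaken 24 h at room temperature and centrifuged. Supernatant was mixed 1:1 with acetonitrile and quantified by UV, with calibration at 370 nm.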

[15] = Permeability of the compound in pH 7.4 Prisma HT buffer at 100 uM incubated for 4 hrs by PAMPA-BBB assay method
[16] = Cmax in Swiss mouse at 100 mg/kg, po by LC-MS/MS analysis; type: ADME, organism-based; set-up: route oral, dose 100 mg/kg; settings: in vivo
Method in brief: (§2)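 Mice were given oral doses of 100 mg/kg. Plasma Cmax, Tmax, half-life, AUC0-inf and clearance were derived from this.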

[17] = Tmax in Swiss mouse at 100 mg/kg, po by LC-MS/MS analysis; type: ADME, organism-based; settings: in vivo; method in brief: as §2
[18] = Half life in Swiss mouse at 100 mg/kg, po by LC-MS/MS analysis; type: ADME, organism-based; settings: in vivo; method in brief: as §2
[19] = AUC (0 to infinity) in Swiss mouse at 100 mg/kg, po by LC-MS/MS analysis; type: ADME, organism-based; set-up: time infinity, route oral, dose 100 mg/kg; settings: in vivo; method in brief: as §2
[20] = Clearance in Swiss mouse at 100 mg/kg, po by LC-MS/MS analysis; type: ADME, organism-based; settings: in vivo; method in brief: as §2
[21] = Toxicity in orally dosed Swiss mouse administered once daily for 5 days; type: organism-based; settings: in vivo, po, time 5 day
Method in brief: (§3)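 Four mice received compound at 100 mg/kg by oral gavage once daily for 5 days, followed by a follow-up period.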

[22] = Toxicity in Swiss mouse assessed as lesions on kidney at 100 mg/kg, po administered once daily for 5 days; type: organism-based; settings: in vivo, 120 h, time 5 day; method in brief: as §3
[23] = Toxicity in Swiss mouse assessed as lesions on liver at 100 mg/kg, po administered once daily for 5 days; type: organism-based; settings: in vivo, 120 h, time 5 day; method in brief: as §3
[24] = Toxicity in Swiss mouse assessed as lesions on brain at 100 mg/kg, po administered once daily for 5 days; type: organism-based; settings: in vivo, 120 h, time 5 day; method in brief: as §3
[25] = Toxicity in Swiss mouse assessed as lesions on heart at 100 mg/kg, po administered once daily for 5 days; type: organism-based; settings: in vivo, 120 h, time 5 day; method in brief: as §3
[26] = Toxicity in Swiss mouse assessed as lesions on lung at 100 mg/kg, po administered once daily for 5 days; type: organism-based; settings: in vivo, 120 h, time 5 day; method in brief: as §3
[27] = tested on: CHO-K1; assay: Genotoxicity in CHOK1 cells assessed as increase in micronucleated cells at 0.01 to 0.5 mM in presence or absence of S9 fraction measured after 3 hrs by Giemsa staining based micronucleus assay; type: toxicity, cell-based, Cricetulus griseus; settings: chinese hamster, cho-k1, 3 h, 500 µM, dose 0.01-0.5 mM
Method in brief: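 CHO-K1 cells in McCoy's 5A were exposed 3 h to 0.01–0.5 mM compound, with or without 10% S9 mix, in duplicate. Cells then received cytochalasin B (3 µg/mL) for 21 h and were methanol-fixed and Giemsa-stained. Micronuclei were scored in 1000 binucleated cells per well, and CBPI and cytostasis were also determined. A χ² test was run against the negative control.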

[28] = tested on: HepG2; assay: Genotoxicity in human HepG2 cells assessed as induction of DNA damage at 5 to 20 uM incubated for 2 to 72 hrs by alkaline comet assay; type: toxicity, cell-based; settings: hepg2, 20 µM, dose lower 5 µM, time lower 2 hrs, dose upper 20 µM, time upper 72 hrs
Method in brief: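 HepG2 cells were exposed to 5, 10 and 20 µM compound for 2, 24 or 72 h. Methyl methanesulfonate was the positive control, and read-out was % DNA in tail.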

[29] = Aqueous solubility of compound; type: physicochemical; settings: buffer
[30] = Electrochemical behavior of the compound assessed as redox potential corrected toward normal hydrogen electrode by cyclic voltammetry

Chain of Albumin (P02768 whole entry): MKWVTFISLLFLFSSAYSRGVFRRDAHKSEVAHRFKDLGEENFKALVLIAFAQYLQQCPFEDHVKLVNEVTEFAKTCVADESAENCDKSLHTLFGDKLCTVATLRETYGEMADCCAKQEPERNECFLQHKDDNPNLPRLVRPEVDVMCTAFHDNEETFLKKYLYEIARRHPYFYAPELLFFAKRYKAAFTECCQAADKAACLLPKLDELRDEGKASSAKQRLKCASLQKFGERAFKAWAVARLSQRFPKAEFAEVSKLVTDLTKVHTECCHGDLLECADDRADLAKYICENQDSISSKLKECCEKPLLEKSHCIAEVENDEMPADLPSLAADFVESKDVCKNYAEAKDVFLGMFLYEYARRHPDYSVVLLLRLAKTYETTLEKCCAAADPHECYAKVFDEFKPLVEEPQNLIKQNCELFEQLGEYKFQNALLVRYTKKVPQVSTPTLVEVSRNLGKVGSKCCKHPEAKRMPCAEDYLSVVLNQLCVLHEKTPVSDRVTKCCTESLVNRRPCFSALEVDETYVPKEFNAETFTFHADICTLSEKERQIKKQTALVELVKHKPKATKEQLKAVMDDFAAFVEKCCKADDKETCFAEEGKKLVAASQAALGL

CS(=O)(=O)Cc1nc2c(Br)cc(Cl)cn2c1[N+](=O)[O-]
CC50 at 72 h [1]: 45000 nM
pEC50 [2]: 5.24
selectivity ratio [3]: 7.9
pEC50 [4]: < 4.60
selectivity ratio [5]: < 1.8
pEC50 [6]: 7.77
selectivity ratio [7]: 2650
pEC50 [8]: 7.19
pEC50 [9]: 7.80
Ratio EC50 [10]: 4
Ratio EC50 [11]: 30
fraction unbound at 4 h [12]: 0.231
half-life [13]: > 0.667 h
solubility thermodynamic at 24 h [14]: 25.8 µM (≈ 9.51 µg/mL)
Papp at 4 h, 100 µM [15]: 8.42 ×10⁻⁶ cm/s
Cmax [16]: 741 ng/mL
Tmax [17]: 5 h
half-life [18]: 7.7 h
AUC(0-inf) [19]: 7060 ng·h/mL
CL/F [20]: 0.0085 mL/min
NOAEL at 120 h [21]: 100 mg/kg/day
Activity [22]: Non-Toxic
Activity [23]: Non-Toxic
Activity [24]: Non-Toxic
Activity [25]: Non-Toxic
Activity [26]: Non-Toxic
Activity [27]: Non-Toxic
Activity [28]: Non-Toxic
solubility [29]: Soluble
Activity [30]: -0.6 V
